From ChEMBL document CHEMBL4725316, “Discovery of novel anti-breast cancer agents derived from deguelin as inhibitors of heat shock protein 90 (HSP90)” (Bioorg Med Chem Lett, 2020)
The source made the active and inactive calls. The rule behind the calls is not given here.

How the values were obtained:
JIMT-1 [1] = test: Cytotoxicity against human JIMT-1 cells assessed as reduction in cell viability at 10 uM incubated for 72 hrs by MTS assay relative to control; assay type: functional; details: JIMT-1, read-out: INH
Method in brief: (§1)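 Single-concentration primary screen: trastuzumab-sensitive BT474, trastuzumab-resistant JIMT-1 (HER2-positive breast cancer) or normal human embryonic kidney HEK293 cells exposed to compound at 10 μM for 72 h; viability by MTS assay versus DMSO control. Mean ± SEM of at least three independent experiments; Student's t-test.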

BT-474 [2] = test: Cytotoxicity against human BT-474 cells assessed as reduction in cell viability at 10 uM incubated for 72 hrs by MTS assay relative to control; assay type: functional; details: BT-474, read-out: INH; method in brief: as §1
[3] = biological target: T1, Heat shock protein HSP90 (Homo sapiens) (UniProt P07900+P08238); test: Inhibition of HSP90 in human BT-474 cells assessed as reduction in EGFR phosphorylation at 10 uM incubated for 72 hrs by immunoblot analysis; assay type: cell-based
Method in brief: (§2)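 BT474 and JIMT-1 cells treated 72 h with indicated compound concentrations or vehicle; 30 μg total lysate protein resolved by SDS-PAGE and immunoblotted for HER2, phospho-HER2 (Tyr1221/1222), EGFR, phospho-EGFR (Tyr1068), survivin, HSP90 and HSP70, with actin as loading control.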

[4] = biological target: T1, Heat shock protein HSP90 (Homo sapiens); test: Inhibition of HSP90 in human JIMT-1 cells assessed as reduction in HSP90 expression at 5 uM incubated for 72 hrs by immunoblot analysis; assay type: cell-based; method in brief: as §2
[5] = biological target: T1, Heat shock protein HSP90 (Homo sapiens); test: Inhibition of HSP90 in human JIMT-1 cells assessed as reduction in EGFR expression at 5 uM incubated for 72 hrs by immunoblot analysis; assay type: cell-based; method in brief: as §2
[6] = biological target: T1, Heat shock protein HSP90 (Homo sapiens); test: Inhibition of HSP90 in human BT-474 cells assessed as reduction in HSP70 expression at 10 uM incubated for 72 hrs by immunoblot analysis; assay type: cell-based; method in brief: as §2
[7] = biological target: T1, Heat shock protein HSP90 (Homo sapiens); test: Inhibition of HSP90 in human JIMT-1 cells assessed as reduction in HSP70 expression at 5 uM incubated for 72 hrs by immunoblot analysis; assay type: cell-based; method in brief: as §2
[8] = biological target: T1, Heat shock protein HSP90 (Homo sapiens); test: Inhibition of HSP90 in human JIMT-1 cells assessed as reduction in HER2 phosphorylation at 5 uM incubated for 72 hrs by immunoblot analysis; assay type: cell-based; method in brief: as §2
[9] = biological target: T1, Heat shock protein HSP90 (Homo sapiens); test: Inhibition of HSP90 in human BT-474 cells assessed as reduction in HER2 phosphorylation at 10 uM incubated for 72 hrs by immunoblot analysis; assay type: cell-based; method in brief: as §2
BT-474 [10] = test: Cytotoxicity against human BT-474 cells assessed as reduction in cell viability incubated for 72 hrs by MTS assay; assay type: functional, cell-based
Method in brief: (§3)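 Dose-response in BT474 (trastuzumab-sensitive) and JIMT-1 (trastuzumab-resistant) HER2-positive breast cancer cells: compound at 0.1, 0.5, 1, 5, 10 or 20 μM for 72 h, viability by MTS assay. IC50 with 95% confidence intervals calculated from the curves; mean ± SEM of at least three independent experiments, one-way ANOVA with Bonferroni post hoc test versus DMSO control.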

[11] = biological target: T1, Heat shock protein HSP90 (Homo sapiens); test: Inhibition of HSP90 in human JIMT-1 cells assessed as reduction in HER2 expression at 5 uM incubated for 72 hrs by immunoblot analysis; assay type: cell-based; method in brief: as §2
[12] = biological target: T1, Heat shock protein HSP90 (Homo sapiens); test: Inhibition of HSP90 in human JIMT-1 cells assessed as reduction in survivin expression at 5 uM incubated for 72 hrs by immunoblot analysis; assay type: cell-based; method in brief: as §2
HEK293 = test: Cytotoxicity against human HEK293 cells assessed as reduction in cell viability at 10 uM incubated for 72 hrs by MTS assay; assay type: cell-based; details: hek293, 72 h; method in brief: as §1
[13] = biological target: T1, Heat shock protein HSP90 (Homo sapiens); test: Inhibition of HSP90 in human BT-474 cells assessed as reduction in HSP70 expression at 10 uM incubated for 24 hrs by DAPI staining based confocal microscopy; assay type: cell-based
Method in brief: (§4)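 Immunocytochemistry: cells treated 24 h with compound (10 μM) or geldanamycin (0.3 μM), immunostained for HSP70 with DAPI nuclear counterstain, imaged by confocal microscopy at ×500 original magnification.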

[14] = biological target: T1, Heat shock protein HSP90 (Homo sapiens); test: Inhibition of HSP90 in human BT-474 cells assessed as reduction in survivin expression at 10 uM incubated for 72 hrs by immunoblot analysis; assay type: cell-based; method in brief: as §2
[15] = biological target: T1, Heat shock protein HSP90 (Homo sapiens); test: Inhibition of HSP90 in human BT-474 cells assessed as reduction in HSP90 expression at 10 uM incubated for 72 hrs by immunoblot analysis; assay type: cell-based; method in brief: as §2
[16] = biological target: T1, Heat shock protein HSP90 (Homo sapiens); test: Inhibition of HSP90 in human BT-474 cells assessed as reduction in EGFR expression at 10 uM incubated for 72 hrs by immunoblot analysis; assay type: cell-based; method in brief: as §2
[17] = biological target: T1, Heat shock protein HSP90 (Homo sapiens); test: Inhibition of HSP90 in human JIMT-1 cells assessed as reduction in HSP70 expression at 10 uM incubated for 24 hrs by DAPI staining based confocal microscopy; assay type: cell-based; method in brief: as §4
[18] = biological target: T1, Heat shock protein HSP90 (Homo sapiens); test: Inhibition of HSP90 in human JIMT-1 cells assessed as reduction in EGFR phosphorylation at 5 uM incubated for 72 hrs by immunoblot analysis; assay type: cell-based; method in brief: as §2
JIMT-1 [19] = test: Cytotoxicity against human JIMT-1 cells assessed as reduction in cell viability incubated for 72 hrs by MTS assay; assay type: functional, cell-based; method in brief: as §3
[20] = biological target: T1, Heat shock protein HSP90 (Homo sapiens); test: Inhibition of HSP90 in human BT-474 cells assessed as reduction in HER2 expression at 10 uM incubated for 72 hrs by immunoblot analysis; assay type: cell-based; method in brief: as §2

With `COc1cc(NC(=O)c2ccc3c(c2OC)C=CC(C)(C)O3)ccc1OCC1CCN(C)CC1` the inhibition at 10 µM (JIMT-1 [1]) was greater than 50% and the inhibition at 10 µM (BT-474 [2]) was greater than 50%.

`COc1cc(NC(=O)c2ccc3c(c2OC)C=CC(C)(C)O3)ccc1OCCCC1CCN(C)CC1` gave an inhibition at 10 µM (JIMT-1 [1]) greater than 50% and an inhibition at 10 µM (BT-474 [2]) greater than 50%.

`COc1cc(NC(=O)c2ccc3c(c2OC)C=CC(C)(C)O3)ccc1OCC1CCNCC1` gave an inhibition at 10 µM (JIMT-1 [1]) greater than 50% and an inhibition at 10 µM (BT-474 [2]) greater than 50%.

`COc1cc(NC(=O)c2ccc3c(c2OC)C=CC(C)(C)O3)ccc1OCCCC1CCN(CCO)CC1` was tested, and the inhibition at 10 µM (JIMT-1 [1]) was greater than 50% and the inhibition at 10 µM (BT-474 [2]) was greater than 50%.

For `COc1cc(NC(=O)c2ccc3c(c2OC)C=CC(C)(C)O3)ccc1OCCC1CCCCN1C` (centres undefined), the inhibition at 10 µM (JIMT-1 [1]) was greater than 50% and the inhibition at 10 µM (BT-474 [2]) was greater than 50%.

`COc1cc(NC(=O)c2ccc3c(c2OC)C=CC(C)(C)O3)ccc1OCCCC1CCNCC1` was tested, and the inhibition at 10 µM (JIMT-1 [1]) was greater than 50% and the inhibition at 10 µM (BT-474 [2]) was greater than 50%.

`COc1cc(NC(=O)c2ccc3c(c2OC)C=CC(C)(C)O3)ccc1OCCCN1CCCCC1` showed an inhibition at 10 µM (JIMT-1 [1]) greater than 50% and an inhibition at 10 µM (BT-474 [2]) greater than 50%.

Molecule `COc1cc(NC(=O)c2ccc3c(c2OC)C=CC(C)(C)O3)ccc1OCCCC1CCCCN1` (centres undefined) has an inhibition at 10 µM (JIMT-1 [1]) greater than 50% and an inhibition at 10 µM (BT-474 [2]) greater than 50%.

For `COc1cc(NC(=O)c2ccc3c(c2OC)C=CC(C)(C)O3)ccc1OCCC1CCCCN1` (centres undefined), the inhibition [3] was “Active”, the inhibition [4] was “inactive” and the inhibition [5] was “Active”. For the same molecule, the inhibition [6] was “inactive”, the inhibition [7] was “inactive” and the inhibition [8] was “Active”. The inhibition [9] was “Active”, the Activity (BT-474 [10]) was “Dose-dependent effect” and the IC50 (BT-474 [10]; BT-474, 72 h) was 8.53 µM. For the same molecule, the inhibition [11] was “Active”, the inhibition [12] was “Active” and the Activity (HEK293) was “Non-Toxic”. For the same molecule, the inhibition [13] was “inactive”, the inhibition at 10 µM (JIMT-1 [1]) was greater than 50% and the inhibition [14] was “Active”. For the same molecule, the inhibition at 10 µM (BT-474 [2]) was greater than 50%, the inhibition [15] was “inactive” and the inhibition [16] was “Active”. For the same molecule, the inhibition [17] was “inactive”, the inhibition [18] was “Active” and the Activity (JIMT-1 [19]) was “Dose-dependent effect”. For the same molecule, the IC50 (JIMT-1 [19]; JIMT-1, 72 h) was 4.45 µM and the inhibition [20] was “Active”.
